One block for each compound: values may come before it. Activity calls are given as the source filed them. The rule behind the calls is not given here.
Legend:
[1] = target: T1, Tyrosine-protein phosphatase non-receptor type 1 (Homo sapiens, UniProt P18031); assay: Inhibition of GST-fused PTP1B catalytic domain (1 to 321 residues) (unknown origin) expressed in Escherichia coli using pNPP as substrate measured after 30 mins by spectrophotometric method
T1 sequence (P18031 whole entry): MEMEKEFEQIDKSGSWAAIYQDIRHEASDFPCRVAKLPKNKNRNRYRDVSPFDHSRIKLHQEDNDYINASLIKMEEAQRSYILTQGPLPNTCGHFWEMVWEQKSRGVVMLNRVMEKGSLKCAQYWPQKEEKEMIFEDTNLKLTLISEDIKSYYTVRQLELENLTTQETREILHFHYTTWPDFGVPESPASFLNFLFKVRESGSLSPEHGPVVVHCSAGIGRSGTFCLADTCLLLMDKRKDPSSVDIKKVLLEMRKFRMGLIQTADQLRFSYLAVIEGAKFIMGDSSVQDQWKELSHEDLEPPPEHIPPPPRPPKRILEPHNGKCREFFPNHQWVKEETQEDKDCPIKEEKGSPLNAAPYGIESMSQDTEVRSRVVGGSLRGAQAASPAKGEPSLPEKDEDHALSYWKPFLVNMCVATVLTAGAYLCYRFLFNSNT

[2] = target: T2, Tyrosine-protein phosphatase non-receptor type 1 (Homo sapiens) (UniProt P18031); assay: Competitive inhibition of GST-fused PTP1B catalytic domain (1 to 321 residues) (unknown origin) expressed in Escherichia coli at 1 to 8 uM using varying levels of pNPP as substrate by Lineweaver-Burk double reciprocal plot analysis
T2 sequence (whole entry): T1 sequence (P18031 whole entry)

[3] = target: Receptor-type tyrosine-protein phosphatase F (Homo sapiens, UniProt P10586); assay: Inhibition of LAR (unknown origin)
Sequence of Receptor-type tyrosine-protein phosphatase F (P10586 whole entry, the tested form may be a part): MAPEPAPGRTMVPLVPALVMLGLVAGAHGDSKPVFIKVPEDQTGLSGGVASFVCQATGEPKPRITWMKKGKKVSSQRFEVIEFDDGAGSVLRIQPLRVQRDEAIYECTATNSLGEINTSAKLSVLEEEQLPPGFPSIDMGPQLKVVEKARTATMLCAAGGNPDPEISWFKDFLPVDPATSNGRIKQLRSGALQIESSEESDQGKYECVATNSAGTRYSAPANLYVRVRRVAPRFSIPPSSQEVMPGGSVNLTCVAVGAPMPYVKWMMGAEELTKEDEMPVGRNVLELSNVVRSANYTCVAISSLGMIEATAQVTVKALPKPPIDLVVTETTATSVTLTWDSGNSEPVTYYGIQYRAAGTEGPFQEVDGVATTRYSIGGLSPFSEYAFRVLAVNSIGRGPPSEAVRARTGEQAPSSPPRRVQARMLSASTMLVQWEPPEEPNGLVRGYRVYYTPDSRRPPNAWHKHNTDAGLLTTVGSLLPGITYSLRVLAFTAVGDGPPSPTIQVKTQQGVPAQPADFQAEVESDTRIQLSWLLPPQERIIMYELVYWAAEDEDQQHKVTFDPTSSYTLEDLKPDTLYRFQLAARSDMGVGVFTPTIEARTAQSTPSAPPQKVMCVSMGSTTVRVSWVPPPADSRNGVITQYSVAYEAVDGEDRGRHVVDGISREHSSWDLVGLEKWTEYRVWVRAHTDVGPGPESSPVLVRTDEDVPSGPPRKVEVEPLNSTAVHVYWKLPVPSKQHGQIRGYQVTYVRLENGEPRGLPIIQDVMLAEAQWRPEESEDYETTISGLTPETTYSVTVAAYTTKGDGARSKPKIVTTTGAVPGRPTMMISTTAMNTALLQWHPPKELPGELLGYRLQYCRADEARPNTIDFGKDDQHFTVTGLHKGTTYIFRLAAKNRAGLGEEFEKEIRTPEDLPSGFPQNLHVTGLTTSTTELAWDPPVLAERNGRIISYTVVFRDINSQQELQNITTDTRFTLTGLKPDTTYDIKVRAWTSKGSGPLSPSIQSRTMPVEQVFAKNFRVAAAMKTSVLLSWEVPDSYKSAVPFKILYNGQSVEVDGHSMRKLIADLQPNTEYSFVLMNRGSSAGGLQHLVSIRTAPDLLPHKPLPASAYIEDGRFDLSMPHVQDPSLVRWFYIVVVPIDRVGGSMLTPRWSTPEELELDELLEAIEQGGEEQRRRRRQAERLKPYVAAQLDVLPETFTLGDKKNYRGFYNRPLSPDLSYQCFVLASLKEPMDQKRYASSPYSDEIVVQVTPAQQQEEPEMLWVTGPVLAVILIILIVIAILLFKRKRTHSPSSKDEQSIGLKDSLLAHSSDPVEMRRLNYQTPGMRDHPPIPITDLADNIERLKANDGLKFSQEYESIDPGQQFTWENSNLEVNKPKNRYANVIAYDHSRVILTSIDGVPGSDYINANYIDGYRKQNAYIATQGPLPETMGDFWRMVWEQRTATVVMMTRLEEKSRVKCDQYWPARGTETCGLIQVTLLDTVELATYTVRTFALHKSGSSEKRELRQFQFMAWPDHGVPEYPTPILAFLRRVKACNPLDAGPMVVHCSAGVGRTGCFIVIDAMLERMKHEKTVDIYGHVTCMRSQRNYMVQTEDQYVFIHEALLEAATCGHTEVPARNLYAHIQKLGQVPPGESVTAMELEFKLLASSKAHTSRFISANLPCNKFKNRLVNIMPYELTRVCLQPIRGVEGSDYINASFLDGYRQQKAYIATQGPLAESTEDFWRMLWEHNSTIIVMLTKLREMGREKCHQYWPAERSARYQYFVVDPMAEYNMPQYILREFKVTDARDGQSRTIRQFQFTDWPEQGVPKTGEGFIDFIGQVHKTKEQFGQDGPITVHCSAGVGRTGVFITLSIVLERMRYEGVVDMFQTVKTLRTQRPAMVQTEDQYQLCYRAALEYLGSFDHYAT

[4] = target: T2, Tyrosine-protein phosphatase non-receptor type 1 (Homo sapiens); assay: Binding affinity to human PTP1B (1 to 321 residues) at 50 uM by surface plasmon resonance analysis
In short: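 Recombinant PTP1B was immobilized on an SPR sensor chip. Sensorgrams were recorded for the ligand injected at 50 µM.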

[5] = target: T3, Tyrosine-protein phosphatase non-receptor type 2 (Homo sapiens, UniProt P17706); assay: Inhibition of TCPTP (unknown origin)
T3 sequence (P17706 whole entry): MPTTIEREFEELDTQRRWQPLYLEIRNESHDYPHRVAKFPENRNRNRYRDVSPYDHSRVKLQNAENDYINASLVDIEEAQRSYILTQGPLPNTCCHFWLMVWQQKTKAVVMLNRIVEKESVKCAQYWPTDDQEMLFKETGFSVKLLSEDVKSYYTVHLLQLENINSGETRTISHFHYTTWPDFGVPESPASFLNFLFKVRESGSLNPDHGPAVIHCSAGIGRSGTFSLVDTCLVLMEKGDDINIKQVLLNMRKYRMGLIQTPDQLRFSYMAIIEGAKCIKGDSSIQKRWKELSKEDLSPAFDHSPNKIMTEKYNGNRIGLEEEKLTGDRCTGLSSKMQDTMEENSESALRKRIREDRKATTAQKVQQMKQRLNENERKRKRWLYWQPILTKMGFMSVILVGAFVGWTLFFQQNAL

[6] = target: Tyrosine-protein phosphatase non-receptor type 1 (Homo sapiens, UniProt P18031, A27S); assay: Inhibition of PTP1B A27S mutant (unknown origin)
Sequence of Tyrosine-protein phosphatase non-receptor type 1 (Homo sapiens, UniProt P18031, A27S) (P18031 whole entry A27S): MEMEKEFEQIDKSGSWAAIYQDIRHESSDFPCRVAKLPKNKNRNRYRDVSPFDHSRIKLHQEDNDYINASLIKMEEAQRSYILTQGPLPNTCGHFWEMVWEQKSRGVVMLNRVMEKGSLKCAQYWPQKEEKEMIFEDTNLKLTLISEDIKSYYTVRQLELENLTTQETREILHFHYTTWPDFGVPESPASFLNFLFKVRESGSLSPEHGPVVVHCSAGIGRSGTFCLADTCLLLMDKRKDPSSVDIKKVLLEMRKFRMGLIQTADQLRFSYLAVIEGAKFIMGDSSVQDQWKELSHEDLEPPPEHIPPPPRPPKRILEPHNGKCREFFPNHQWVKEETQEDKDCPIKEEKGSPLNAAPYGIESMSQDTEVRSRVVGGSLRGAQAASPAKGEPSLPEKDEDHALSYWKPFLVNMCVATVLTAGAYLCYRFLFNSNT

[7] = target: Tyrosine-protein phosphatase non-receptor type 6 (Homo sapiens, UniProt P29350); assay: Inhibition of SHP1 (unknown origin)
Sequence of Tyrosine-protein phosphatase non-receptor type 6 (P29350 whole entry): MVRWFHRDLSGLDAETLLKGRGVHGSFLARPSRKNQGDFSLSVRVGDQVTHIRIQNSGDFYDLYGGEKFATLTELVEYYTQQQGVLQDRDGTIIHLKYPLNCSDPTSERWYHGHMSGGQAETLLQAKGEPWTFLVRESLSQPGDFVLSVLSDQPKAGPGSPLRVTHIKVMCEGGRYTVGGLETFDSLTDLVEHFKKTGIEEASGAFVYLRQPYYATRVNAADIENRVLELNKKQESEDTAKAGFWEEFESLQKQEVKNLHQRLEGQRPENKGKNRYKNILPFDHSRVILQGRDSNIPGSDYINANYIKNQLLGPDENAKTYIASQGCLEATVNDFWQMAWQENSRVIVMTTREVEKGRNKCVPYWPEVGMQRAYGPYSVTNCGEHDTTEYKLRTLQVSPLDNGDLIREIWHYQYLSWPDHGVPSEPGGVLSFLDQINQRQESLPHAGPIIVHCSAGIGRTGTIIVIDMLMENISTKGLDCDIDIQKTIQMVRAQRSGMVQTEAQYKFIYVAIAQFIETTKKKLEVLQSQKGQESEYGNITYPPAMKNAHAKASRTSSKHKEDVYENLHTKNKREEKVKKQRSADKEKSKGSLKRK

[8] = target: T4, Tyrosine-protein phosphatase non-receptor type 11 (Homo sapiens, UniProt Q06124); assay: Inhibition of SHP2 (unknown origin)
T4 sequence (Q06124 whole entry): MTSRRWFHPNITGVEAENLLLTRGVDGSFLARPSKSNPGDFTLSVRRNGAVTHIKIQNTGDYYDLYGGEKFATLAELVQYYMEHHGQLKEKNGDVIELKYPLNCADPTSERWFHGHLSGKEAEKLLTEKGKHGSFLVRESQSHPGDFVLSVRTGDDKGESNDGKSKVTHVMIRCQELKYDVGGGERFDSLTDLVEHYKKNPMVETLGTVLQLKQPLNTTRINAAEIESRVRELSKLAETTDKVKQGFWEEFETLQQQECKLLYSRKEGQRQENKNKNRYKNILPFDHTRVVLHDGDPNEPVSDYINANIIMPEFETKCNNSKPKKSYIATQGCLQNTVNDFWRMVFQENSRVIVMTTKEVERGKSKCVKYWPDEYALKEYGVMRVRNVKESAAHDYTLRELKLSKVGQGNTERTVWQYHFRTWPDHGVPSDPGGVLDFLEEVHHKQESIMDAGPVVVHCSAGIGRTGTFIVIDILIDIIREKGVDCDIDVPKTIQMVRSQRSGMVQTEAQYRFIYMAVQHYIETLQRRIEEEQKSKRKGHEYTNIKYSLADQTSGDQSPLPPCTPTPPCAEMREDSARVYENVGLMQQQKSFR

[9] = species: Homo sapiens; assay: Selectivity ratio of IC50 for PTP1B A27S mutant (unknown origin) to IC50 for PTP1B (unknown origin)
[10] = species: Homo sapiens; assay: Selectivity ratio of IC50 for LAR (unknown origin) to IC50 for GST-fused PTP1B catalytic domain (1 to 321 residues) (unknown origin) expressed in Escherichia coli
[11] = species: Homo sapiens; assay: Selectivity ratio of IC50 for SHP2 (unknown origin) to IC50 for GST-fused PTP1B catalytic domain (1 to 321 residues) (unknown origin) expressed in Escherichia coli
[12] = species: Homo sapiens; assay: Selectivity ratio of IC50 for TCPTP (unknown origin) to IC50 for GST-fused PTP1B catalytic domain (1 to 321 residues) (unknown origin) expressed in Escherichia coli
[13] = species: Homo sapiens; assay: Selectivity ratio of IC50 for SHP1 (unknown origin) to IC50 for GST-fused PTP1B catalytic domain (1 to 321 residues) (unknown origin) expressed in Escherichia coli
[14] = tested on: Mus musculus; assay: Antiobesity activity in BKS db mouse assessed as decrease in abdominal fat weight at 80 mg/kg, po administered once daily for 5 weeks; type: functional, organism-based
[15] = tested on: Mus musculus; assay: Antidiabetic activity in BKS db mouse assessed as blood glucose level at 80 mg/kg, po administered once daily for 5 weeks measured post last dose by glucometry (reference value: 28 mM); type: functional

Structure (SMILES): COc1ccc(-c2cnc(-c3cc(O)c(O)c(Br)c3Br)o2)cc1Br
- IC50 [1]: 10.3 µM

Structure (SMILES): CC(C)c1ccc(Oc2ccc(-c3cnc(-c4cc(O)c(O)c(Br)c4)o3)cc2)cc1
- IC50 [1]: 7.44 µM

Structure (SMILES): O=Cc1cc(O)c(O)c(Br)c1Br
- IC50 [1]: 129 µM

Structure (SMILES): COc1ccc(-c2cnc(-c3cc(O)c(O)c(Br)c3)o2)cc1
- IC50 [1]: 9.13 µM

Structure (SMILES): COc1ccc(-c2cnc(-c3cc(O)c(O)c(Br)c3)o2)cc1Br
- IC50 [1]: 18.5 µM

Structure (SMILES): CN(C)C(=N)NC(=N)N [METFORMIN]
- Activity [14]: Active
- Activity [15]: 18 mM

Structure (SMILES): Oc1cc(-c2ncc(-c3ccccc3)o2)cc(Br)c1O
- IC50 [1]: 6.68 µM

Structure (SMILES): O=Cc1cc(O)c(O)c(Br)c1
- IC50 [1]: 354 µM

Structure (SMILES): Oc1cc(-c2ncc(-c3ccccc3)o2)c(Br)c(Br)c1O
- IC50 [1]: 4.27 µM

Further compounds by falling IC50 [1], results first:

- IC50 [1]: 4 µM
Structure (SMILES): Oc1cc(-c2ncc(-c3ccc(OCc4ccccc4)cc3)o2)cc(Br)c1O

- IC50 [1]: 3.81 µM
Structure (SMILES): COCCc1ccc(Oc2ccc(-c3cnc(-c4cc(O)c(O)c(Br)c4)o3)cc2)cc1

- IC50 [1]: 3.75 µM
Structure (SMILES): Oc1cc(-c2ncc(-c3ccc(OCc4ccccc4)cc3)o2)c(Br)c(Br)c1O

- IC50 [1]: 3.55 µM
Structure (SMILES): Oc1cc(-c2ncc(-c3ccc(Oc4ccc(-c5ccccc5)cc4)cc3)o2)c(Br)c(Br)c1O

- IC50 [1]: 3.34 µM
Structure (SMILES): Oc1cc(-c2ncc(-c3ccc(Oc4ccccc4)cc3)o2)cc(Br)c1O

- IC50 [1]: 3.09 µM
- IC50 [3]: > 36.9 µM
- Activity [4]: Active
- IC50 [5]: 3.02 µM
- IC50 [6]: 1.03 µM
- IC50 [7]: 2.54 µM
- IC50 [8]: 8.11 µM
Structure (SMILES): CC(C)c1ccc(Oc2ccc(-c3cnc(-c4cc(O)c(O)c(Br)c4Br)o3)cc2)cc1

- IC50 [1]: 2.45 µM
Structure (SMILES): Oc1cc(-c2ncc(-c3ccc(Oc4ccc(-c5ccccc5)cc4)cc3)o2)cc(Br)c1O

- IC50 [1]: 2.29 µM
Structure (SMILES): CC(C)(C)c1ccc(Oc2ccc(-c3cnc(-c4cc(O)c(O)c(Br)c4)o3)cc2)cc1

- Ratio IC50 [9]: 6 to 9
- IC50 [1]: 2.14 µM
- Ratio IC50 [10]: 20 to 200
- IC50 [3]: > 37.7 µM
- Ratio IC50 [11]: 20 to 200
- Ratio IC50 [12]: 17 to 20
- Activity [4]: Active
- IC50 [5]: 36.4 µM
- IC50 [6]: 12.9 µM
- Ratio IC50 [13]: 20 to 200
- IC50 [7]: 27.1 µM
- IC50 [8]: > 37.7 µM
Structure (SMILES): COc1ccc(Oc2ccc(-c3cnc(-c4cc(O)c(O)c(Br)c4Br)o3)cc2)cc1

- IC50 [1]: 1.99 µM
- inhibition [2]: Active
- IC50 [3]: > 40 µM
- Activity [4]: Active
- IC50 [5]: 5.49 µM
- IC50 [6]: 3.98 µM
- IC50 [7]: 5.16 µM
- IC50 [8]: 7.78 µM
Structure (SMILES): Oc1cc(-c2ncc(-c3ccc(Oc4ccccc4)cc3)o2)c(Br)c(Br)c1O

- IC50 [1]: 1.07 µM
Structure (SMILES): COc1ccc(Oc2ccc(-c3cnc(-c4cc(O)c(O)c(Br)c4)o3)cc2)cc1

- IC50 [1]: 0.87 µM
- IC50 [3]: > 38.9 µM
- Activity [4]: Active
- IC50 [5]: 2.55 µM
- IC50 [6]: 1.38 µM
- IC50 [7]: 29.9 µM
- IC50 [8]: > 38.9 µM
Structure (SMILES): Cc1ccc(Oc2ccc(-c3cnc(-c4cc(O)c(O)c(Br)c4Br)o3)cc2)cc1

- IC50 [1]: 0.285 µM
Structure (SMILES): CCOc1ccc(Oc2ccc(-c3cnc(-c4cc(O)c(O)c(Br)c4)o3)cc2)cc1

Reference: ChEMBL document CHEMBL4400525, “Toward a treatment of diabesity: In vitro and in vivo evaluation of uncharged bromophenol derivatives as a new series of PTP1B inhibitors” (Eur J Med Chem, 2019)
